How the values were obtained:
[1] = target: T1, Low molecular weight protein-tyrosine phosphatase A (Mycobacterium tuberculosis) (UniProt P9WIA1); assay: Inhibition of Mycobacterium tuberculosis recombinant protein tyrosine phosphatase assessed as enzyme activity at 25 uM; design: scale not given: the % may be the effect or the level left
T1 sequence (whole entry): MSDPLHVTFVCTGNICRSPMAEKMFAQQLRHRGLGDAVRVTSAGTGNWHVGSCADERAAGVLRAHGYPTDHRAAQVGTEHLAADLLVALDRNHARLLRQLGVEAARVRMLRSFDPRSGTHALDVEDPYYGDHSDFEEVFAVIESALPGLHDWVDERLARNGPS
How it was run: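 His-tagged recombinant M. tuberculosis PtpA expressed from pET28a. Compound diluted in 25 mM bis-Tris–HCl pH 8.0, 20 mM imidazole pH 7.0, 40 mM DTT and 40 mM pNPP substrate; enzyme added to start. Incubated 20 min at 37 °C, absorbance at 410 nm read every 2 min. Controls: no enzyme; enzyme with DMSO. Percent activity averaged from two experiments in triplicate.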

[2] = target: T2, Low molecular weight protein-tyrosine phosphatase A (Mycobacterium tuberculosis, UniProt P9WIA1); assay: Inhibition of Mycobacterium tuberculosis recombinant protein tyrosine phosphatase
T2 sequence (P9WIA1 whole entry): T1 sequence (whole entry)

| Structure (SMILES) | Activity [1] [%] | IC50 [2] [µM] |
| --- | --- | --- |
| COc1cc(C(=O)/C=C/c2ccc3ccccc3c2)cc(OC)c1OC | 109 |  |
| O=C(/C=C/c1ccc2c(c1)OCO2)c1ccccc1 | 103 |  |
| COc1ccc(C(=O)/C=C/c2ccc3c(c2)OCO3)cc1OC | 99 |  |
| COc1cc(OC)c(C(=O)/C=C/c2cccc([N+](=O)[O-])c2)c(OC)c1 | 100 |  |
| COc1cc(O)c(C(=O)/C=C/c2cccc3ccccc23)c(OC)c1 | 84.4 |  |
| O=C(/C=C/c1ccc2c(c1)OCO2)c1ccc(Br)cc1 | 86 |  |
| O=C(/C=C/c1cccc2ccccc12)c1ccccc1 | 62.7 |  |
| COc1ccc(OC)c(C(=O)/C=C/c2cccc3ccccc23)c1 | 54 | 39.5 |
| COc1cc(OC)c(C(=O)/C=C/c2cccc(Cl)c2)c(OC)c1 | 98 |  |
| O=C(/C=C/c1cccc2ccccc12)c1ccc(Br)cc1 | 75 |  |
| O=C(/C=C/c1ccc2ccccc2c1)c1ccccc1O | 74.6 |  |
| COC1C=C(C(=O)/C=C/c2ccc3ccccc3c2)C=CC1O (centres undefined) | 61 |  |
| O=C(/C=C/c1cccc2ccccc12)c1ccccc1O | 24 | 50.7 |
| O=C(/C=C/c1ccc2c(c1)OCO2)c1cccc([N+](=O)[O-])c1 | 74 |  |
| COc1ccc(C(=O)/C=C/c2cccc3ccccc23)c(OC)c1 | 80 |  |
| COc1cc(O)c(C(=O)/C=C/c2cccc([N+](=O)[O-])c2)c(OC)c1 | 92 |  |
| COc1cc(C(=O)/C=C/c2cccc3ccccc23)cc(OC)c1OC | 102 |  |
| O=C(/C=C/c1cccc2ccccc12)c1cccc(O)c1 | 79.5 |  |

| Structure (SMILES) | Activity [1] [%] | IC50 [2] [µM] |
| --- | --- | --- |
| O=C(/C=C/c1ccc2ccccc2c1)c1ccc([N+](=O)[O-])cc1 | 89 |  |
| O=C(/C=C/c1ccc2ccccc2c1)c1ccc(Br)cc1 | 89.2 |  |
| COc1ccc(C(=O)/C=C/c2cccc3ccccc23)cc1 | 82.4 |  |
| COc1ccc(C(=O)/C=C/c2ccc3c(c2)OCO3)cc1 | 94 |  |
| COc1cc(O)c(C(=O)/C=C/c2cccc(Cl)c2)c(OC)c1 | 87 |  |
| COc1cc(C(=O)/C=C/c2ccc3c(c2)OCO3)cc(OC)c1OC | 82.4 |  |
| O=C(/C=C/c1cccc2ccccc12)c1cccc([N+](=O)[O-])c1 | 88 |  |
| COc1cc(OC)c(C(=O)/C=C/c2ccc3ccccc3c2)c(OC)c1 | 104 |  |
| COc1ccc(OC)c(C(=O)/C=C/c2ccc3c(c2)OCO3)c1 | 91.3 |  |
| COc1ccc(OC)c(C(=O)/C=C/c2ccc3ccccc3c2)c1 | 42.5 | 8.4 |
| O=C(/C=C/c1ccc2c(c1)OCO2)c1ccc([N+](=O)[O-])cc1 | 80.5 |  |
| COc1cc(C(=O)/C=C/c2ccc3c(c2)OCO3)ccc1O | 80 |  |
| COc1ccc(C(=O)/C=C/c2ccc3ccccc3c2)cc1OC | 31.5 | 23.1 |
| O=C(/C=C/c1cccc2ccccc12)c1ccc([N+](=O)[O-])cc1 | 82 |  |
| O=C(/C=C/c1ccc2c(c1)OCO2)c1ccccc1O | 103 |  |
| O=C(/C=C/c1ccc2ccccc2c1)c1cccc([N+](=O)[O-])c1 | 84 |  |
| COc1cc(OC)c(C(=O)/C=C/c2ccc(Cl)c(Cl)c2)c(OC)c1 | 99 |  |

Source: ChEMBL document CHEMBL1152134, “Synthetic chalcones as efficient inhibitors of Mycobacterium tuberculosis protein tyrosine phosphatase PtpA” (Bioorg Med Chem Lett, 2008)
